# What was measured:
# [1] = tested on: L1210; assay: In vitro antitumor activity against L1210 lymphocytic leukemia tumor cell line was determined; type: functional; settings: Mus musculus, read-out: ID50 (the source's name)
# In short: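 Inhibition of L1210 leukemia colony formation in vitro, with mitomycin C as positive reference.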
# [2] = tested on: Mus musculus; assay: Percent T/C ([…]) for antitumor activity against P388 Leukemia in CD2 mice at fractioned dose treatment of 2 mg/kg; type: functional
# In short: (§1)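 Mouse P388 leukemia model. Drugs were given intraperitoneally, either as a single injection or once daily for 9 consecutive days (fractioned schedule). Outcomes were median survival time in days, %T/C, and % body weight change.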
# [3] = tested on: Mus musculus; assay: Body wieght treated/body weight untreated controls of compound (10 mg/Kg) was evaluated in vivo for antitumor activity against MAC 16 in female NMRI mice on day 12; type: functional
# [4] = tested on: Mus musculus; assay: Compound (10 mg/Kg) was evaluated in vivo for antitumor activity against MAC 13 in female NMRI mice on day 2 and ratio of tumor weight of treated to that of control was determined
# [5] = tested on: Mus musculus; assay: Compound (10 mg/Kg) was evaluated in vivo for antitumor activity against MAC 16 in female NMRI mice on day 4 and ratio of tumor weight of treated to that of control was determined; type: functional
# [6] = tested on: Mus musculus; assay: Percentage change in body weight [(day 6 - day 1)/ day 1] for antitumor activity against P388 Leukemia in CD2 mice at fractioned dose treatment of 2 mg/Kg; type: functional; in short: as §1
# [7] = tested on: Mus musculus; assay: Ability of intraperitoneally administered compound (3 mg/kg/day) to inhibit growth of human tumor xenograft GXF 97 was assessed on day 28 in nude mice; type: functional
# In short: (§2)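 GXF 97 human gastric xenograft grown subcutaneously in nude mice for 24 days, then randomized; dosing began 1 day later as ip injections on days 1-4. Groups had 4-5 mice. Tumor length and width were measured. %T/C = median relative tumor size of treated / median relative tumor size of controls.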
# [8] = tested on: WiDr; assay: In vitro antitumor activity against WiDr colon carcinoma tumor cell line was determined; type: functional; settings: Homo sapiens, read-out: ID50 (the source's name)
# In short: (§3)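 Cell growth inhibition in vitro measured by the PIT method, with mitomycin C as positive reference.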
# [9] = tested on: Mus musculus; assay: Percentage change in body weight [(day 6 - day 1)/ day 1] for antitumor activity against P388 Leukemia in CD2 mice at fractioned dose treatment of 12 mg/kg; type: functional; settings: in the assay text read “single dose treatment” for “fractioned dose treatment”; in short: as §1
# [10] = tested on: Mus musculus; assay: Percentage change in body weight [(day 6 - day 1)/ day 1] for antitumor activity against P388 Leukemia in CD2 mice at fractioned dose treatment of 8 mg/Kg; type: functional; settings: in the assay text read “single dose treatment” for “fractioned dose treatment”; in short: as §1
# [11] = tested on: Mus musculus; assay: Median survival time in days for antitumor activity against P388 Leukemia in CD2 mice at single dose treatment of 8 mg/Kg
# [12] = tested on: Mus musculus; assay: Compound (10 mg/Kg) was evaluated in vivo for antitumor activity against MAC 16 in female NMRI mice on day 12 and ratio of tumor weight of treated to that of control was determined; type: functional
# [13] = tested on: Mus musculus; assay: Percent inhibition of compound (10 mg/Kg) was evaluated in vivo for antitumor activity against MAC 13 in female NMRI mice on day 2; type: functional
# In short: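 MAC 13 in female NMRI mice. Drugs were given in arachis oil BP by ip route on day 2 or day 29. % inhibition was derived from treated/untreated control tumor weight (volume); a negative value indicates stimulation.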
# [14] = tested on: Mus musculus; assay: Mean relative body weight change of treated / mean relative body weight change of control when compound (3 mg/kg/day) administered to inhibit growth of human tumor xenograft GXF 97 was reported at day 21 in nude mice; type: functional
# In short: (§4)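 GXF 97 xenograft grown subcutaneously in nude mice for 24 days, then randomized; ip dosing began 1 day later, given on days 1-4, with 4-5 mice per group. Read-out is mean relative body weight change of treated divided by mean relative body weight change of controls, in %.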
# [15] = tested on: Mus musculus; assay: Body wieght treated/body weight untreated controls of compound (10 mg/Kg) was evaluated in vivo for antitumor activity against MAC 16 in female NMRI mice on day 4; type: functional
# [16] = tested on: Mus musculus; assay: Relative tumor size on day 28 was reported when compound (3 mg/kg/day) administered to inhibit growth of human tumor xenograft GXF 97 in nude mice; type: functional
# In short: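 GXF 97 human gastric xenograft grown subcutaneously in nude mice for 24 days, then mice randomized; treatment began 1 day later. Fractioned ip injections on days 1-4, or single iv injection on day 1; 4-5 mice per group. Tumor size from length and width; relative tumor size (% of controls) read at day 28.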
# [17] = tested on: A204; assay: In vitro antitumor activity against A204 rhabdomyosarcoma tumor cell line was determined; type: functional; settings: Homo sapiens, read-out: ID50 (the source's name); in short: as §3
# [18] = tested on: Mus musculus; assay: Median survival time in days for antitumor activity against P388 Leukemia in CD2 mice at single dose treatment of 12 mg/Kg
# [19] = tested on: Mus musculus; assay: Percent T/C ([…]) for antitumor activity against P388 Leukemia in CD2 mice at fractioned dose treatment of 12 mg/kg; type: functional; settings: in the assay text read “single dose” for “fractioned dose”; in short: as §1
# [20] = tested on: Mus musculus; assay: Median survival time in days for antitumor activity against P388 Leukemia in CD2 mice at fractioned dose treatment of 2 mg/kg; type: functional
# In short: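 P388 leukemia-bearing mice were dosed intraperitoneally once daily for 9 consecutive days (fractioned schedule). The read-out was median survival time in days, reported alongside %T/C and % body weight change.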
# [21] = tested on: Mus musculus; assay: Ability of intraperitoneally administered compound (3 mg/kg/day) to inhibit growth of human tumor xenograft GXF 97 was assessed on day 14 in nude mice; type: functional; in short: as §2
# [22] = tested on: Mus musculus; assay: Ability of intraperitoneally administered compound (3 mg/kg/day) to inhibit growth of human tumor xenograft GXF 97 was assessed on day 21 in nude mice; type: functional; in short: as §2
# [23] = tested on: Mus musculus; assay: Mean relative body weight change of treated / mean relative body weight change of control when compound (3 mg/kg/day) administered to inhibit growth of human tumor xenograft GXF 97 was reported at day 14 in nude mice; type: functional; in short: as §4
# [24] = tested on: Mus musculus; assay: Mean relative body weight change of treated / mean relative body weight change of control when compound (3 mg/kg/day) administered to inhibit growth of human tumor xenograft GXF 97 was reported at day 28 in nude mice; type: functional; in short: as §4
# [25] = tested on: Mus musculus; assay: Percent T/C ([…]) for antitumor activity against P388 Leukemia in CD2 mice at fractioned dose treatment of 8 mg/Kg; type: functional; settings: in the assay text read “single dose” for “fractioned dose”; in short: as §1
smiles,measurement,setting,value
COC1=CC(=O)c2c(c(COC(C)=O)c3n2CCC3OC(C)=O)C1=O (stereo not given),IC50,[1],0.495 mg/L
same,T/C,[2],109%
same,BW,[3],81%
same,T/C,[4],152%
same,T/C,[5],99%
same,BWC,[6],-20.9%
same,T/C,[7],31.7%
same,IC50,[8],0.037 mg/L
same,BWC,[9],-1.8%
same,BWC,[10],-2%
same,MST,[11],11 days
same,T/C,[12],104%
same,I,[13],-52%
same,BWC,[14],86.5%
same,BW,[15],105%
same,Relative TS,[16],210.1%
same,IC50,[17],0.008 mg/L
same,MST,[18],10 days
same,T/C,[19],91%
same,MST,[20],12 days
same,T/C,[21],39.3%
same,T/C,[22],31.7%
same,BWC,[23],89.6%
same,BWC,[24],87.1%
same,T/C,[25],100%
